Assay outcomes deposited in PubChem BioAssay by several laboratories.
Compounds with a hit are over-represented: about 3.3% of the library has one in this group of screens.
sPLA2-III inh = Inhibits HGIII-sPLA2 liposome hydrolysis, primary screen | Q9NZ20 | QFRET BODIPY PC-A2 liposome hydrolysis, fluorescence | inhibition, % at 12.2 µM | 370,000 tested, 0.56% active | AID 743126;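 active means inhibition above mean plus 3 SD of compounds lying within the high and low control bounds, cut at about 19% in these data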;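 further: 0% = median of test compound wells and 100% = no enzyme DMSO wells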
HTR2A ag = mouse HTR2A agonism via beta-arrestin recruitment | P35363 | CHO-K1 mHTR2A beta-arrestin complementation, luminescence; percent of 30 µM serotonin response | activation, % at 7.6 µM | 360,000 tested, 0.66% active | AID 624169;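 active means activation above a run cutoff, the mean activation of all tested compounds plus 3 SD, cut at about 14% in these data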;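 further: 0% = plate median of compound wells and 100% = 30 µM serotonin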
Lipid droplet = modulators of hepatic lipid droplet formation; AML12 mouse hepatocytes, oleate lipid droplets, BODIPY imaging; inhibition, % at 6.5 µM; 240,000 tested, 0.4% active; AID 1656;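 active means lipid droplet intensity inhibited by at least 50%, with more than 500 cells counted; inconclusive means wells with under 300 cells, treated as cytotoxic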
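Material – AML12 mouse liver cells · Also added – oleate loading, 100 µM · Compound dosing – 6.5 µM single-point dosing · Times – overnight treatment with compound plus oleate · Measured by – fluorescence imaging, 20x objective, two fields per well · Read-out – percent inhibition of filter-corrected integrated lipid droplet intensity per well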
NRP1-CendR mod = NRP-1/CendR interaction modulation; O14786; FAM-RPARPAR peptide binding to NRP-1, fluorescence polarization; inhibition, % at 25 µM; 360,000 tested, 0.85% active;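 active means inhibition or corrected inhibition above about 18%, plus a signal ratio from 0.5 to 1.5, limit read from the data, passing the limit was not always enough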
M18AAP inhibitor = PfM18AAP enzyme inhibition; recombinant PfM18AAP, H-Glu-NHMec fluorogenic cleavage; inhibition, % at 7.35 µM; 290,000 tested, 1.2% active; AID 1822;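 active means inhibition above the campaign mean inhibition over all tested compounds plus 3 SD, cut at about 28% in these data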;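 further: 0% = plate median of test compound wells and 100% = 2 mM ZnCl2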
Arrestin-AP2 inh = inhibitors of human beta-arrestin and AP2 interaction; FITC-arrestin peptide / GST-AP2 beads, flow cytometry; AP2 beta2 appendage carries R879A mutation; inhibition, % at 10 µM; 340,000 tested, 0.31% active; AID 504490;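 active means inhibition above a set limit, near 3 SD of compounds lacking own fluorescence, cut at about 54% in these data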;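 further: plate controls were DMSO wells for no effect and 5 µM unlabelled arrestin peptide for full effect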
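Material – AP2 appendage R879A on GSH beads · Buffer or medium – PBS with 0.05% Tween 20 and 0.1% BSA · Probe or stimulus – fluorescein-tagged arrestin peptide at 50 nM final · Incubation – compound with beads 12 min RT, then probe 1 h RT · Detection – high-throughput flow cytometry of beads, ex 488, em 535 nm · Evaluation – percent response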
* marks the source's active call; other numbers are inactive results; u = inconclusive; x = no result shown.

SMILES	sPLA2-III inh	HTR2A ag	Lipid droplet	NRP1-CendR mod	M18AAP inhibitor	Arrestin-AP2 inh
CC(C)Cc1nnc(NC(=O)CCC(=O)N2CCCCC2)s1	-3	2	1	18*	3	-2
O=C(CCn1c(=O)c2cccn2c2cccnc21)NCc1cccc(Cl)c1	2	6	-3	27*	-5	-4
CCC(=O)c1c[nH]c(C(=O)NCc2cccnc2)c1	2	1	-19	22*	5	-24
Cc1cccc(C(=O)NC(=S)NNC(=O)c2ccccc2Cl)c1	10	-1	-4	1	29*	2
CC(SC(=S)N1CCCC1)C(=O)O (stereo not drawn)	-1	1	13	36*	3	14
Cc1ccc(C(=O)NCC(=O)OCC(=O)c2ccc(C)c([N+](=O)[O-])c2)cc1	-11	-1	1	0	5	11
COCCCNC(=S)NC1CC2CCC(C1)N2Cc1ccccc1 (stereo not drawn)	12	0	7	48*	-9	0
CC(=O)C[C@@H]1OC2CCCCC2N1S(=O)(=O)c1ccc(C)cc1 (stereo partly drawn)	7	0	x	-7	x	x
COCCN(C(=S)Nc1ccccc1C)C(C)c1cccs1 (stereo not drawn)	-1	-2	-49	26*	-3	7
O=C(CC1SC2=NCCN2C1=O)Nc1ccc(Cl)cc1 (stereo not drawn)	6	2	0	27*	6	0
CCCn1cc(CN2CCC(n3nccc3NC(=O)c3ccc4c(c3)OCO4)CC2)c(C)n1	2	-3	0	4	2	0
Cc1ccc(S(=O)(=O)N(C)c2ccc(C(=O)NCC(c3ccccc3)N3CCCC3)cc2)cc1 (stereo not drawn)	-15	-13	x	-8	x	x
Cc1cc(S(=O)(=O)NCC(c2ccc3c(c2)OCO3)N2CCOCC2)ccc1F (stereo not drawn)	4	-2	x	24*	x	-12
O=C(CCNC(=O)c1ccc(Cl)cc1)NN1C(=O)NC2(CCCCC2)C1=O	1	9	x	20*	x	-6
CC(C)NC(=O)Nc1ccc2c(c1)C(=O)N([C@H](C)CO)C[C@H](C)[C@@H](CN(C)C(=O)Nc1ccc3c(c1)OCO3)O2	6	0	x	2	x	-16
O=C(OCc1cc(=O)n2ccsc2n1)c1ccc(OC(F)F)cc1	3	4	x	-3	x	28
COc1ccc2ccccc2c1CN1CCN(c2ncc(Cc3ccccc3)cn2)CC1	-1	x	x	x	x	x
CC(=O)O[C@@H]1CCC[C@@]2(C(=O)Nc3ccccc32)[C@H]1NC(=O)C(C)C	6	x	x	x	x	x
CCOC(=O)c1sc(=S)n(-c2ccc(C)cc2)c1N	7	-1	11	11	29*	-2
CCCCCCCCCCCCN1[C@@H](CC(=O)OC)c2cc(F)ccc2S1(=O)=O	0	3	x	26*	x	5
N#Cc1c2ccc(O)cc2n2ccccc12	-56	1	10	31*	-14	12
CCN(CC)c1ccc(N=Nc2ncn[nH]2)cc1	-25	-4	8	-64	30*	1
CN(C)c1nc(-c2ccccc2)c2cc(Cl)ccc2n1	0	-4	-15	5	8	5
CN1C=CC2=C(C#N)C(N)C(C#N)(C#N)[C@H](c3ccccc3)[C@H]2C1 (stereo partly drawn)	2	0	-4	23*	1	30
O=C(NCc1ccc(F)cc1)c1cnc(-c2ccccn2)nc1C(F)(F)F	0	2	x	29*	-3	3
SMILES	sPLA2-III inh	HTR2A ag	Lipid droplet	NRP1-CendR mod	M18AAP inhibitor	Arrestin-AP2 inh
CCN(CC)c1ccc(/C=N/NC(=O)c2c(Cl)cnn2C)c(O)c1	18	-2	-9	-4	9	9
CCN(CC(=O)Nc1ccc(OC)cc1)CC(=O)Nc1cccc(S(=O)(=O)N2CCOCC2)c1	-10	4	x	34*	x	x
CC1CCCC1/C(=N/O)c1ccccc1 (stereo not drawn)	0	4	-5	6	-3	9
O=C(O)c1cccc(-n2c(O)c(C=C3N=c4ccccc4=N3)sc2=S)c1	-14	-4	x	-59	31*	-1
CCOC(=O)C1=NOC(C(=O)NC2CCCC2)(C(=O)C2CC2)C1 (stereo not drawn)	8	x	x	x	x	x
COc1cc(OC)cc(-c2c(-c3ccc(C(C)=O)cc3)c3cc(-c4cccc5[nH]ccc45)ccc3n2C)c1	11	8	x	-16	x	7
COC(=O)c1ccc2c(C(C)c3ccccc3O)c[nH]c2c1 (stereo not drawn)	-62	x	x	x	x	x
O=C(CCCCCCN1C(=O)c2ccccc2C1=O)NC1CCCCC1	-4	-3	-2	4	-3	-4
CC(=O)Nc1ccc(Nc2nc(-c3sc(NC(C)=O)nc3C)cs2)cc1	6	-2	1	14	13	19
COc1ccc(-c2ccc3c(n2)CCCN3S(=O)(=O)c2ccc(OC)cc2)cc1	-5	x	x	x	x	x
CC(C)NC(=O)COc1coc(CN2CCN(c3cccc(Cl)c3)CC2)cc1=O	5	5	4	7	7	-11
Cc1nc2ccc(NS(=O)(=O)c3ccc(Br)cc3)cc2s1	-19	12	x	-19	x	-5
CCCc1nc2c(C)cc(Br)cn2c1Cc1ccccc1OC	3	x	x	x	x	x
Cc1cccc(NC(=O)c2nc[nH]c2C(=O)N[C@@H](Cc2ccccc2)C(=O)OC(C)(C)C)c1	-2	6	0	-2	x	-7
CCNC(=O)C1CCCN(C(=O)c2ccccc2)CC1 (stereo not drawn)	1	5	x	3	x	x
CCCN(CC(=O)Nc1ccccc1C)C(=O)c1ccc(C2SCCS2)cc1	-1	5	x	26*	x	1
CCCS(=O)(=O)N1CCC(C(=O)NCCN(CC)c2ccccc2)CC1	5	-4	18	-4	31*	1
O=C(CSc1nc2ccc(Cl)cc2[nH]1)NCCc1ccccc1	-16	0	-2	28*	5	2
CCOc1ccccc1/C=C(/NC(=O)c1ccccc1)C(=O)NCC(=O)O	14	5	52*	-8	6	0
C[C@@H](O[Si](c1ccccc1)(c1ccccc1)C(C)(C)C)[C@@H]1NC(=O)[C@@H]2C[C@]3(Br)c4ccccc4N(S(=O)(=O)c4ccccc4)[C@@H]3N2C1=O	-4	x	x	x	x	x
O=C(Nc1cccc(Cl)c1)NC1CC2CCC1C2 (stereo not drawn)	-1	5	-19	8	-1	-14
CCOc1ccc(C2C(C(=O)c3ccc(C)o3)=C(O)C(=O)N2c2cc(C)on2)cc1OC (stereo not drawn)	-4	-6	-31	21*	6	-2
CCc1ccc(NC(=O)N(Cc2ccco2)C(C)c2cccs2)cc1 (stereo not drawn)	-15	-8	x	32*	2	11
COc1cc(C(=O)NCc2ccccc2)cc(Br)c1OC	4	-6	0	21*	1	6
c1ccc2c(c1)CCCN2Cc1nnc2n1CCCCC2	1	0	x	23*	4	4
N#CC1=C(N)Oc2n[nH]c(-c3ccccc3)c2C1c1cccnc1 (stereo not drawn)	-10	-3	-3	1	4	-8
